Measured values taken from ChEMBL document CHEMBL4825680, “Structure-based discovery of potent and selective small-molecule inhibitors targeting signal transducer and activator of transcription 3 (STAT3)” (Eur J Med Chem, 2021).
Activity calls are given as the source filed them. The calls are words filed in the database; no cut-off is given here.

Legend:
[1] = test system: HCC70; assay: Inhibition of cell invasion in human HCC70 cells incubated for 12 hrs by crystal violet staining based transwell assay; format: functional; conditions: dose 1-3 µM
Summary of the method: (§1)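 Cells seeded at 1.5×10^4–3×10^4 per well in the upper chamber of 8.0 µm pore Transwell inserts and treated with graded compound for 12 h. Non-invading cells removed with cotton. Invaded cells fixed in 4% paraformaldehyde, stained with crystal violet, photographed and counted. Triplicate.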

[2] = biological target: T1, Signal transducer and activator of transcription 3 (Homo sapiens, UniProt P40763); assay: Inhibition of STAT3 phosphorylation at Tyr705 residue in human […] cells after 3 hrs by Western blotting analysis; format: cell-based; conditions: MDA-MB-468, dose 0.3-3 µM
T1 sequence (P40763 whole entry): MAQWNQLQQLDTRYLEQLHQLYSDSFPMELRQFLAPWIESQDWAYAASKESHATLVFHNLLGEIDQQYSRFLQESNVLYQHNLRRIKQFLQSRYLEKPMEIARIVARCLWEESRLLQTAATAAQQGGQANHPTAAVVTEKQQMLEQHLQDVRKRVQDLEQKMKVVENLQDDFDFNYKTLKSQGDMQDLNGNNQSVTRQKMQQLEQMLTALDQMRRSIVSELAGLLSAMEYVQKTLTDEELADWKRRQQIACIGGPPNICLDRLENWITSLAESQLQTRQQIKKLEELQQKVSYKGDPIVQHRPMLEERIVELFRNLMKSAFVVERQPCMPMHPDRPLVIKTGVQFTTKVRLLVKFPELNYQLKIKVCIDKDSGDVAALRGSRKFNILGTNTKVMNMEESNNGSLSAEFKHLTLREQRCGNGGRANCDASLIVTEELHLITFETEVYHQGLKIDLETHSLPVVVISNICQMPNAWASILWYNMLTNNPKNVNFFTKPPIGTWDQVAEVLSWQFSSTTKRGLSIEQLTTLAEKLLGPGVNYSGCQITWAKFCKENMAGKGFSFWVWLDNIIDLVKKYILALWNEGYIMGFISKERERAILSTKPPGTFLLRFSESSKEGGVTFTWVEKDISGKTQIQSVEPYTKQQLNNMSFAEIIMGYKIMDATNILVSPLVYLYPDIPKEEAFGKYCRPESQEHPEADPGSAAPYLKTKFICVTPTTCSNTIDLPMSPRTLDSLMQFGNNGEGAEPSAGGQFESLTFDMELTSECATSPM

[3] = test system: MDA-MB-468; assay: Induction of apoptosis in human MDA-MB-468 cells assessed as late apoptotic cells at 3 uM after 48 hrs by Annexin-V-FITC/propidium iodide staining based flow cytometric analysis (reference value: 1.25%); format: functional
[4] = test system: MDA-MB-468; assay: Induction of apoptosis in human MDA-MB-468 cells assessed as increase in PARP cleavage at 1 uM after 48 hrs by Western blot analysis; format: functional, cell-based
Summary of the method: (§2)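 Cells were treated with vehicle (0.1% DMSO) or compound, then analysed by western blot of RIPA lysates (20–50 μg protein, SDS-PAGE, PVDF) for PARP and cleaved caspase-7, with β-actin as loading control. Three independent experiments.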

[5] = biological target: T1, Signal transducer and activator of transcription 3; assay: Inhibition of STAT3 phosphorylation at Ser727 residue in human HCC70 cells at 3 uM after 3 hrs by Western blotting analysis; format: cell-based
[6] = test system: MDA-MB-468; assay: Induction of apoptosis in human MDA-MB-468 cells assessed as late apoptotic cells at 1 uM after 48 hrs by Annexin-V-FITC/propidium iodide staining based flow cytometric analysis (reference value: 1.25%); format: functional
[7] = Toxicity in NOD/SCID mouse xenografted with patient-derived breast cancer cells assessed as loss of appetite at 5 to 15 mg/kg, iv administered once daily for 20 days; format: organism-based; conditions: in vivo, 480 h, dose 5-15 mg/kg, time 20 day
[8] = test system: MDA-MB-468; assay: Inhibition of cell invasion in human MDA-MB-468 cells incubated for 12 hrs by crystal violet staining based transwell assay; format: functional; conditions: dose 1-3 µM; summary of the method: as §1
[9] = test system: MDA-MB-231; assay: Induction of apoptosis in human MDA-MB-231 cells assessed as necrotic cells at 1 uM after 48 hrs by Annexin-V-FITC/propidium iodide staining based flow cytometric analysis (Rvb =0.543%); format: functional
[10] = biological target: T1, Signal transducer and activator of transcription 3; assay: Inhibition of STAT3 DNA binding in human MDA-MB-231 cells at 0.3 to 1 uM after 3 hrs by EMSA analysis; format: cell-based; conditions: dose 0.3-1 µM
Summary of the method: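 Cells exposed to vehicle or compound for 3 h. Nuclear extracts prepared and BCA-quantified. Nuclear protein (8–10 µg) incubated with biotinylated STAT3 or STAT5 probe, resolved on 6% native polyacrylamide gel, transferred to nylon membrane and detected with a gel-shift kit.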

[11] = test system: MDA-MB-231; assay: Induction of apoptosis in human MDA-MB-231 cells assessed as increase in PARP cleavage at 3 uM after 48 hrs by Western blot analysis; format: functional, cell-based; summary of the method: as §2
[12] = Antitumor activity against patient-derived breast cancer cells xenografted in NOD/SCID mouse assessed as tumor growth inhibition at 5 mg/kg, iv administered once daily for 20 days; format: functional; conditions: Homo sapiens, Breast cancer cell line, 480 h, time 20 day, read-out: TGI
[13] = biological target: T1, Signal transducer and activator of transcription 3; assay: Inhibition of STAT3 phosphorylation at Ser727 residue in human MDA-MB-468 cells at 3 uM after 3 hrs by Western blotting analysis; format: cell-based
[14] = Induction of apoptosis in human MDA231-LM2-4175 cells assessed as necrotic cells at 1 uM after 48 hrs by Annexin-V-FITC/propidium iodide staining based flow cytometric analysis (reference value: 0.531%); format: functional
[15] = test system: MDA-MB-231; assay: Effect on total STAT3 level in human MDA-MB-231 cells at 0.3 to 3 uM measured after 3 hrs by Western blot analysis; format: functional, cell-based; conditions: dose 0.3-3 µM
Summary of the method: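 Breast cancer cells were treated with vehicle (0.1% DMSO) or compound, then lysed in RIPA with PMSF and phosphatase inhibitors. 20–50 μg protein was run on 8 or 12% SDS-PAGE, blotted to PVDF, blocked in 5% BSA, probed with primary antibodies overnight at 4 °C, then HRP secondaries, with ECL detection.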

[16] = test system: MDA-MB-468; assay: Inhibition of cell migration in human MDA-MB-468 cells incubated for 12 to 96 hrs by wound healing assay; format: functional, cell-based; conditions: dose 0.3-3 µM, time 12-96 hrs
Summary of the method: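 Cells grown to 100% confluence, then scratched with a pipette tip. Treated with 0–3 μM until vehicle-treated cells had migrated into the scratch. Images taken by microscope after about 12–96 h. Triplicate experiments.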

[17] = test system: MDA231-LM2-4175; assay: Inhibition of cell invasion in human MDA231-LM2-4175 cells incubated for 12 hrs by crystal violet staining based transwell assay; format: functional; conditions: dose 1-3 µM; summary of the method: as §1
[18] = test system: MDA231-LM2-4175; assay: Inhibition of colony formation in human MDA231-LM2-4175 cells at 0.3 uM after 10 to 15 days by crystal violet staining based assay; format: functional, cell-based; conditions: time 10-15 day
Summary of the method: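 Cells seeded at 0.5×10^3–1×10^3 per well; compound added the next day. Medium and compound renewed every 2–3 days. After about 10–15 days, colonies fixed with 4% paraformaldehyde, stained with crystal violet, scanned and quantified by image analysis. Triplicate.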

[19] = Toxicity in NOD/SCID mouse xenografted with patient-derived breast cancer cells assessed as morphological change in liver at 5 to 15 mg/kg, […] once daily for 20 days by HE staining based assay; format: organism-based; conditions: in vivo, iv, dose 5-15 mg/kg, time 20 day
Summary of the method: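 Female NOD-SCID mice implanted subcutaneously in the flank with about 2 mm³ TNBC PDX fragments. At about 100 mm³ tumour volume, randomised n=6/group: vehicle (PBS with 15% Cremophor EL), 5 or 15 mg/kg intraperitoneally daily. Killed at day 20; heart, liver, spleen, lung and kidney collected for morphological examination.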

[20] = Cmax in Sprague-Dawley rat at 10 mg/kg, po measured up to 24 hrs by LC-MS/MS analysis; format: ADME, organism-based; design: route oral, dose 10 mg/kg, time <=24; conditions: in vivo
Summary of the method: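 Male SD rats given a single oral dose of 10 mg/kg in DMSO/0.5% HPMC (5/95, v/v). Blood was drawn at 0.25, 0.5, 1, 2, 4, 8 and 24 h, and plasma was analysed by LC-MS/MS on a BEH phenyl column with a formic acid water/acetonitrile mobile phase.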

[21] = biological target: T1, Signal transducer and activator of transcription 3; assay: Inhibition of STAT3 in human MDA-MB-231 cells assessed as downregulation of Bcl-xL expression at 0.3 to 3 uM after 24 hrs by western blot analysis; format: cell-based; conditions: dose 0.3-3 µM
Summary of the method: (§3)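 TNBC cells given vehicle (0.1% DMSO) or graded compound levels for 24 h, lysed in RIPA with PMSF and phosphatase inhibitors. BCA-quantified lysate (20–50 µg) run on SDS-PAGE, transferred to PVDF, blocked in 5% BSA. Probed overnight at 4 °C for Bcl-xL, Mcl-1 and c-Myc, with β-actin. HRP secondary, ECL detection. Three independent experiments.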

[22] = biological target: T1, Signal transducer and activator of transcription 3; assay: Inhibition of STAT3 phosphorylation at Tyr705 residue in human HCC70 cells after 3 hrs by Western blotting analysis; format: cell-based; conditions: dose 0.3-3 µM
[23] = biological target: T1, Signal transducer and activator of transcription 3; assay: Inhibition of STAT3 in human MDA-MB-468 cells assessed as downregulation of Mcl-1 expression at 0.3 to 3 uM after 24 hrs by western blot analysis; format: cell-based; conditions: dose 0.3-3 µM; summary of the method: as §3

## O=C(Cc1c(-c2ccccc2)nc2ccccn12)Nc1ccc2c(c1)S(=O)(=O)C=C2
[1]
  inhibition: Dose-Dependent Effect
[2]
  inhibition: Dose-Dependent Effect
[3]
  Activity: 27.8%
[4]
  Activity: Active
[5]
  inhibition: inactive
[6]
  Activity: 16.6%
[7]
  Activity: Non-Toxic
[8]
  inhibition: Dose-Dependent Effect
[9]
  Activity: 1.57%
[10]
  inhibition: Active
[11]
  Activity: Active
[12]
  inhibition in vivo at 5 mg/kg: 32.7%
[13]
  inhibition: inactive
[14]
  Activity: 1.1%
[15]
  Activity: inactive
[16]
  inhibition: Dose-Dependent Effect
[17]
  inhibition: Dose-Dependent Effect
[18]
  inhibition: Active
[19]
  Activity: Non-Toxic
[20]
  Cmax: 23.8 ng/mL
[21]
  inhibition: Active
[22]
  inhibition: Dose-Dependent Effect
[23]
  inhibition: Active
